Reference: ChEMBL document CHEMBL3769376, “Discovery of I-BRD9, a Selective Cell Active Chemical Probe for Bromodomain Containing Protein 9 Inhibition” (J Med Chem, 2016)
≈ marks a conversion by molar mass, not a printed value. Calls of active or inactive are those of the source. The calls are words filed in the database; no cut-off is given here.

Experiments:
Cytochrome P450 3A4 = Cytochrome P450 3A4 (Homo sapiens, UniProt P08684); test: Inhibition of CYP3A4 (unknown origin) preincubated with substrate at <5 uM by mass spectrometry; format: ADME
Sequence of Cytochrome P450 3A4 (P08684 whole entry): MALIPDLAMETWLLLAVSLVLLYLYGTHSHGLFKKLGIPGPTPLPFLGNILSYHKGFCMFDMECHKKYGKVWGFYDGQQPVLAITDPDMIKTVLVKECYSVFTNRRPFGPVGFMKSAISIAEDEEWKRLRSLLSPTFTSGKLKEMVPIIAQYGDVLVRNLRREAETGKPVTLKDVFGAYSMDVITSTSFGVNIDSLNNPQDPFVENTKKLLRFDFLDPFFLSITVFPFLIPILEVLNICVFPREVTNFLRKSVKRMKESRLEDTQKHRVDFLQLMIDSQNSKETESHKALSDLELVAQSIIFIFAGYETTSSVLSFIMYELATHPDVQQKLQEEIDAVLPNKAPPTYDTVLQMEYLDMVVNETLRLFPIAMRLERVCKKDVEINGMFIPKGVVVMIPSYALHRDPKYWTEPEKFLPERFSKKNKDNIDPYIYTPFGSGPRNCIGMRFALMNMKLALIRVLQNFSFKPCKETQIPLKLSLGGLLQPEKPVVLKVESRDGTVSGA

[1] = target: cGMP-inhibited 3',5'-cyclic phosphodiesterase 3A (Homo sapiens) (UniProt Q14432); test: Inhibition of human PDE3A at <5 uM by luminescence assay
[2] = target: Sodium channel protein type 5 subunit alpha (Homo sapiens, UniProt Q14524); test: Inhibition of human Nav1.5 channel at <5 uM by electrophysiology
[3] = target: Acetylcholinesterase (Homo sapiens) (UniProt P22303); test: Inhibition of human acetylcholinesterase at <5 uM by mass spectrometry
Sequence of Acetylcholinesterase (Homo sapiens) (P22303 whole entry): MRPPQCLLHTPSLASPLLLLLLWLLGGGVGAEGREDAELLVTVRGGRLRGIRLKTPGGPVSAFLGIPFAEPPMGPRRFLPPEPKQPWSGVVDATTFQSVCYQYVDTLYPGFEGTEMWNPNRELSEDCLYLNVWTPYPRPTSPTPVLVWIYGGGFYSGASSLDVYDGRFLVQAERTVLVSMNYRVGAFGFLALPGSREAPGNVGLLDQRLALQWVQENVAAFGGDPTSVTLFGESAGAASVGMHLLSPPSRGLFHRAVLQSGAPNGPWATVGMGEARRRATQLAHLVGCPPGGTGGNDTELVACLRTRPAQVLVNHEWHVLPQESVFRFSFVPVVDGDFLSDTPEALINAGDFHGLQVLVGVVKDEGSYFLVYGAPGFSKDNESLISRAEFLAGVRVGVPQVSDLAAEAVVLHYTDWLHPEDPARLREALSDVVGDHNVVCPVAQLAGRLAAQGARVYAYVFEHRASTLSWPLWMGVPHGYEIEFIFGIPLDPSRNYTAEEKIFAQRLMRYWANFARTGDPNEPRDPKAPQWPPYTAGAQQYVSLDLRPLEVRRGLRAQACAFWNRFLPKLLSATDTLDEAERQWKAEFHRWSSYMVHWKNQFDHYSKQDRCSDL

[4] = target: Tyrosine-protein kinase Lck (Homo sapiens) (UniProt P06239); test: Inhibition of human LCK at <5 uM by IMAP assay
[5] = target: D(1A) dopamine receptor (Homo sapiens) (UniProt P21728); test: Antagonist activity at human D1 dopamine receptor at <5 uM by TR-FRET assay
Sequence of D(1A) dopamine receptor (Homo sapiens) (P21728 whole entry): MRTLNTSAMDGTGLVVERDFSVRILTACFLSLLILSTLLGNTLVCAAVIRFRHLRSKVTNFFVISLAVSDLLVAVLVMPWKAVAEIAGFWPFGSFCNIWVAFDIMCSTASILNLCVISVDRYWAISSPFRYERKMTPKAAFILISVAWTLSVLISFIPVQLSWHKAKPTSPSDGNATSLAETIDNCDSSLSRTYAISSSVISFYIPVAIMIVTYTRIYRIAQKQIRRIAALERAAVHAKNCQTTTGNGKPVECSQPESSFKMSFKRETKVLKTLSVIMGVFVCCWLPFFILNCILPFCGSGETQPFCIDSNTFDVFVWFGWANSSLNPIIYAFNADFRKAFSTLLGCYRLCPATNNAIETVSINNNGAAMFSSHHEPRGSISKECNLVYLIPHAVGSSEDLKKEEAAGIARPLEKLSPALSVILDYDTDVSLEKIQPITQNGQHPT

[6] = target: Nuclear receptor subfamily 1 group I member 2 (Homo sapiens, UniProt O75469); test: Agonist activity at human PXR at <5 uM by luciferase reporter gene assay
[7] = target: 5-hydroxytryptamine receptor 2C (Homo sapiens) (UniProt P28335); test: Agonist activity at human 5HT2C receptor assessed as change in intracellular calcium level at <5 uM by fluorescence assay; format: functional, cell-based
[8] = target: 5-hydroxytryptamine receptor 2A (Homo sapiens) (UniProt P28223); test: Antagonist activity at human 5HT2A receptor assessed as change in intracellular calcium level at <5 uM by fluorescence assay; format: functional, cell-based
Sequence of 5-hydroxytryptamine receptor 2A (Homo sapiens) (P28223 whole entry, canonical isoform): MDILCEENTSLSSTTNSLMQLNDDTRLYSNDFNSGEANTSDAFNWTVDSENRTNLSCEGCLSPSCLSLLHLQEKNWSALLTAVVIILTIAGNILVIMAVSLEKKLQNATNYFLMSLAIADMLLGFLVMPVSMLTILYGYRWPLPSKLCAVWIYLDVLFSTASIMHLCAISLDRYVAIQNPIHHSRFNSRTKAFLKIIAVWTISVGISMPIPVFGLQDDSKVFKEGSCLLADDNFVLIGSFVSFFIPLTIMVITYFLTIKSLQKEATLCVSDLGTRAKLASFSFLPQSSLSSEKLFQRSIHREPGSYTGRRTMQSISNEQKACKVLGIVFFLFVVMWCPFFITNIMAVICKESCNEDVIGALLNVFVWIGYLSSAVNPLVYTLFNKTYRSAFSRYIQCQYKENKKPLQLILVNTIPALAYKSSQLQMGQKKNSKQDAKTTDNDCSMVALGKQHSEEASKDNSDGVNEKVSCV

[9] = target: D(2) dopamine receptor (Homo sapiens) (UniProt P14416); test: Antagonist activity at human D2 dopamine receptor at <5 uM by scintillation proximity assay
Sequence of D(2) dopamine receptor (Homo sapiens) (P14416 whole entry): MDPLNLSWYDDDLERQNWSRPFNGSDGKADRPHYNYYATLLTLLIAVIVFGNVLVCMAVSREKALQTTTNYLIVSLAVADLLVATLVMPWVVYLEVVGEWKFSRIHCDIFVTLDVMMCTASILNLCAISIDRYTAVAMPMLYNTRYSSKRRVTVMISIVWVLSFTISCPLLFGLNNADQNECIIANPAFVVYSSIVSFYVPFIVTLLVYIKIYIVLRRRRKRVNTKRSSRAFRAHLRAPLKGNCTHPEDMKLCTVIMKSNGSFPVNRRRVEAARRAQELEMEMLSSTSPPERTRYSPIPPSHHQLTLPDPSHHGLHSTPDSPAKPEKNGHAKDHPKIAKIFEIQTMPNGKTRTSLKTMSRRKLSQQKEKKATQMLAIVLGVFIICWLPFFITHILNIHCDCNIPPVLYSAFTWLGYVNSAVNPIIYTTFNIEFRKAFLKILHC

[10] = target: Beta-2 adrenergic receptor (Homo sapiens) (UniProt P07550); test: Agonist activity at human beta-2 adrenergic receptor at <5 uM by TR-FRET assay
Sequence of Beta-2 adrenergic receptor (Homo sapiens) (P07550 whole entry, looked up): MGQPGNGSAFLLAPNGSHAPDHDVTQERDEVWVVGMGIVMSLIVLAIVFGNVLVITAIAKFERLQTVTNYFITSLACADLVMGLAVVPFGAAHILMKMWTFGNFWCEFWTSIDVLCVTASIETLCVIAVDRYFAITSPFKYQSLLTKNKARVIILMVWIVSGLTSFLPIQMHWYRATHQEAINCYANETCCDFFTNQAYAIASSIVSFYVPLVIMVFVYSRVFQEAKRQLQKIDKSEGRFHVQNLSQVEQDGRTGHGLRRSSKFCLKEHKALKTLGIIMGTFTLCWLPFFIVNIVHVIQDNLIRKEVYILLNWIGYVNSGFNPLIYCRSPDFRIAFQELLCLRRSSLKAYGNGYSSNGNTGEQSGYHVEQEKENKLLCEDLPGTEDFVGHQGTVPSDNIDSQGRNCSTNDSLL

[11] = target: Aurora kinase B (Homo sapiens) (UniProt Q96GD4); test: Inhibition of human aurora B at <5 uM by IMAP assay
Homo sapiens [12] = species: Homo sapiens; test: Positive modulator activity at human GABA-A receptor at <5 uM by electrophysiology
[13] = target: 5-hydroxytryptamine receptor 1B (Homo sapiens) (UniProt P28222); test: Antagonist activity at human 5HT1B receptor at <5 uM by scintillation proximity assay
Sequence of 5-hydroxytryptamine receptor 1B (Homo sapiens) (P28222 whole entry): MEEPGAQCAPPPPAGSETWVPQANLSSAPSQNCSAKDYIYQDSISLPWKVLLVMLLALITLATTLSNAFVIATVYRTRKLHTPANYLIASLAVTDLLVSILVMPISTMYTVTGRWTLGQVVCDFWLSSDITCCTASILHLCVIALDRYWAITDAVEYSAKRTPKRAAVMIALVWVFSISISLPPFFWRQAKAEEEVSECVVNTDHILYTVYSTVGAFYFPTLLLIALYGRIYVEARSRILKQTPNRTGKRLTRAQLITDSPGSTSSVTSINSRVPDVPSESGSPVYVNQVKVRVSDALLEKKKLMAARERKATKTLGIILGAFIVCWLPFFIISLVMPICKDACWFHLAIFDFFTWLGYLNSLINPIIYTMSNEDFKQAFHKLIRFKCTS

[14] = target: Cannabinoid receptor 2 (Homo sapiens) (UniProt P34972); test: Agonist activity at human CB2 receptor at <5 uM by Yeast FDLu assay
[15] = target: 3',5'-cyclic-AMP phosphodiesterase 4B (Homo sapiens) (UniProt Q07343); test: Inhibition of human PDE4B at <5 uM by luminescence assay
[16] = target: Bromodomain-containing protein 3 (Homo sapiens, UniProt Q15059); test: Inhibition of BRD3 in human HUT78 cells incubated for 45 mins by chemoproteomic competition binding assay; format: cell-based
In short: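 Nuclear and tight-chromatin extracts were prepared from HuT78 cells grown in spinner flasks. Compound was spiked into the mixed extracts at a range of doses and incubated for 45 min at 4 °C. Extracts were then incubated with sepharose beads derivatised with 2.0 mM of an amine-bearing bromodomain ligand. Beads were washed with 0.2% NP-40 lysis buffer and eluted in SDS/DTT. BRD3 was read out by Western blot.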

[17] = target: 5-hydroxytryptamine receptor 3A (Homo sapiens) (UniProt P46098); test: Agonist activity at human 5HT3 receptor assessed as change in intracellular calcium level at <5 uM by fluorescence assay; format: cell-based
Sequence of 5-hydroxytryptamine receptor 3A (Homo sapiens) (P46098 whole entry): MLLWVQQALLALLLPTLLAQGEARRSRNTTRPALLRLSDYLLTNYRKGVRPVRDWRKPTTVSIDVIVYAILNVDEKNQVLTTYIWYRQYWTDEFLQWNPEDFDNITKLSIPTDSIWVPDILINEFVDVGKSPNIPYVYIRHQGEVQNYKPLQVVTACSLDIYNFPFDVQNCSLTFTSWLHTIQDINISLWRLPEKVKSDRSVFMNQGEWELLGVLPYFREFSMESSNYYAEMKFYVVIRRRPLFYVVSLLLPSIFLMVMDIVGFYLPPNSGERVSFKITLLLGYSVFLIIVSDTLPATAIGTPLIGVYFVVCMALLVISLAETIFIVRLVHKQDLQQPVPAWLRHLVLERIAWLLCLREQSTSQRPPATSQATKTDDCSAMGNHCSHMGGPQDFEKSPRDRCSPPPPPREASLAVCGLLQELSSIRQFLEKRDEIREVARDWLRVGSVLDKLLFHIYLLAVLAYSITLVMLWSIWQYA

[18] = target: 5-hydroxytryptamine receptor 1B (Homo sapiens) (UniProt P28222); test: Agonist activity at human 5HT1B receptor at <5 uM by scintillation proximity assay
[19] = target: Vasopressin V1a receptor (Homo sapiens) (UniProt P37288); test: Antagonist activity at human vasopressin V1a receptor assessed as change in intracellular calcium level at <5 uM by fluorescence assay; format: functional, cell-based
Sequence of Vasopressin V1a receptor (Homo sapiens) (P37288 whole entry, looked up): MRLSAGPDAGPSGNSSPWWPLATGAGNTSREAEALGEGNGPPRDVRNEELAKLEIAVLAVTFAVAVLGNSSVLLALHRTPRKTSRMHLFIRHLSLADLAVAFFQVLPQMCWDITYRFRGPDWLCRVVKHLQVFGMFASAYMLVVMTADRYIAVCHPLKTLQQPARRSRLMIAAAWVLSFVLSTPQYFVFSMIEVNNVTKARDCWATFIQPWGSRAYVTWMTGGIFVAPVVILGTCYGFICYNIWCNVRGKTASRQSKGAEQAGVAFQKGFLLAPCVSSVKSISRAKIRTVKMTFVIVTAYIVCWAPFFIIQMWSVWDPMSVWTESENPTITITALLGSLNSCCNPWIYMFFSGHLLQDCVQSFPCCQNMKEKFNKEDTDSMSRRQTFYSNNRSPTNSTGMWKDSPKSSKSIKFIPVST

Homo sapiens [20] = species: Homo sapiens; test: Agonist activity at human GABA-A receptor at <5 uM by electrophysiology
[21] = target: T1, Bromodomain-containing protein 9 (Homo sapiens) (UniProt Q9H8M2); settings: Kasumi 1, 10 uM
T1 sequence (whole entry): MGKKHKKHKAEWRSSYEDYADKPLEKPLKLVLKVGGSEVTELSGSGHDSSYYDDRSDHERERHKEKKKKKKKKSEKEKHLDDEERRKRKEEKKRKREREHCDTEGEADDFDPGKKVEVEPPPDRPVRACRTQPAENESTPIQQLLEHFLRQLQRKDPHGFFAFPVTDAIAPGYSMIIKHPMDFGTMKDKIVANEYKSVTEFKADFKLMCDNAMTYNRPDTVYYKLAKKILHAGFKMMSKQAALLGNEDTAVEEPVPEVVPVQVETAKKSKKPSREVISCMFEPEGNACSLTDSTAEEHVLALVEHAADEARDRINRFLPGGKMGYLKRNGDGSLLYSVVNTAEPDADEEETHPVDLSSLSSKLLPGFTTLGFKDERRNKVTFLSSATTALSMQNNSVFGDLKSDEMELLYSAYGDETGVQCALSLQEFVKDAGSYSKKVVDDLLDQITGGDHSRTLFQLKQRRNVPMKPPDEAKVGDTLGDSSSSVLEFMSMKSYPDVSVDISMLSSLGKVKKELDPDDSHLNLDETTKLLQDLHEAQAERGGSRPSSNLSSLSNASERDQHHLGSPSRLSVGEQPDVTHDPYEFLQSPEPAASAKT

[22] = target: D(2) dopamine receptor (Homo sapiens) (UniProt P14416); test: Agonist activity at human D2 dopamine receptor at <5 uM by scintillation proximity assay
[23] = Aqueous solubility of the compound in PBS at pH 7.4 by chemiluminescent nitrogen detection method; format: physicochemical
In short: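 A 10 mM DMSO stock was precipitated into pH7.4 phosphate buffered saline at 5% DMSO. Dissolved compound was quantified by chemiluminescent nitrogen detection.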

[24] = target: 5-hydroxytryptamine receptor 3A (Homo sapiens) (UniProt P46098); test: Antagonist activity at human 5HT3 receptor assessed as change in intracellular calcium level at <5 uM by fluorescence assay; format: cell-based
[25] = target: Voltage-gated inwardly rectifying potassium channel KCNH2 (Homo sapiens, UniProt Q12809); test: Inhibition of human ERG channel at <5 uM by electrophysiology
[26] = target: Potassium voltage-gated channel subfamily A member 5 (Homo sapiens) (UniProt P22460); test: Inhibition of human Kv1.5 channel at <5 uM by electrophysiology
[27] = target: Voltage-dependent L-type calcium channel subunit alpha-1C (Homo sapiens, UniProt Q13936); test: Inhibition of human Cav1.2 channel at <5 uM by electrophysiology
[28] = target: 5-hydroxytryptamine receptor 2A (Homo sapiens) (UniProt P28223); test: Agonist activity at human 5HT2A receptor by assessed as change in intracellular calcium level at <5 uM by fluorescence assay; format: functional, cell-based
[29] = target: Phosphatidylinositol 4,5-bisphosphate 3-kinase catalytic subunit gamma isoform (Homo sapiens) (UniProt P48736); test: Inhibition of human PI3Kgamma at <5 uM by TR-FRET assay
[30] = target: Muscarinic acetylcholine receptor M2 (Homo sapiens) (UniProt P08172); test: Agonist activity at human muscarinic 2 receptor assessed as change in intracellular calcium level at <5 uM by fluorescence assay; format: functional, cell-based
Sequence of Muscarinic acetylcholine receptor M2 (Homo sapiens) (P08172 whole entry): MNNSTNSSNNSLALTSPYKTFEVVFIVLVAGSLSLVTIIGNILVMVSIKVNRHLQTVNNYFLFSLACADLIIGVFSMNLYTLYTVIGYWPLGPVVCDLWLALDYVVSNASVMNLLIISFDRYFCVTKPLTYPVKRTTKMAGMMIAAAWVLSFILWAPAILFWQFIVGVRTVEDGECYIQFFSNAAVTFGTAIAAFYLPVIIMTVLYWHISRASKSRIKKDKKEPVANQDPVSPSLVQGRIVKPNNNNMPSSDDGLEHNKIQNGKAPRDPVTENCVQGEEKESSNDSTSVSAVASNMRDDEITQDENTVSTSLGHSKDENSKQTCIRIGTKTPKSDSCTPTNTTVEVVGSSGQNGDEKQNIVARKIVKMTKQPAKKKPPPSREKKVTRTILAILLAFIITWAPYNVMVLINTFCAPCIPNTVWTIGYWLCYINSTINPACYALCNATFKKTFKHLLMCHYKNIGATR

In the case of CCn1cc(-c2cccc(C(F)(F)F)c2)c2sc(C(=N)NC3CCS(=O)(=O)CC3)cc2c1=O, the “inhibition (INH)” value (Cytochrome P450 3A4) is reported as “Not Active”, the inhibition [1] is reported as “inactive” and the “inhibition (INH)” value [2] is reported as “Not Active”. The inhibition [3] was “inactive”, the inhibition [4] was “inactive” and the inhibition [5] was “inactive”. The Activity [6] was “Not Active”, the Activity [7] was “inactive” and the inhibition [8] was “inactive”. The inhibition [9] was “inactive”, the Activity [10] was “inactive” and the inhibition [11] was “inactive”. For the same compound, the Activity (Homo sapiens [12]) was “inactive”, the inhibition [13] was “inactive” and the Activity [14] was “inactive”. The inhibition [15] was “inactive”, the IC50 [16] was > 50.1 µM and the Activity [17] was “inactive”. The Activity [18] was “inactive”, the inhibition [19] was “inactive” and the Activity (Homo sapiens [20]) was “inactive”. For the same compound, the inhibition [21] was “Active”, the Activity [22] was “inactive” and the solubility [23] was 359 µM (≈ 179 µg/mL). The inhibition [24] was “inactive”, the “inhibition (INH)” value [25] was “Not Active” and the inhibition [26] was “inactive”. The “inhibition (INH)” value [27] was “Not Active”, the Activity [28] was “inactive” and the inhibition [29] was “inactive”. The Activity [30] was “inactive”.
